These results are taken from ChEMBL document CHEMBL1649212, “AI-2/LuxS is involved in increased biofilm formation by Streptococcus intermedius in the presence of antibiotics” (2009).

The source made the active and inactive calls. The rule behind the calls is not given here.

The subject of test [1] is Streptococcus intermedius. The test is described as follows: Antimicrobial activity against Streptococcus intermedius SI006 planktonic cells harboring luxS mutant gene assessed as bacterial count at 0.15 ug/ml in presence of 0.8 nM autoinducer 4,5-dihydroxy-2,3-pentanedione (Rvb =790.8 +/- 90.09 10^8 CFU/ml). The class given is functional.
For test [2], the system named is Streptococcus intermedius. The test is described as follows: Antimicrobial activity against Streptococcus intermedius NCTC 11324 planktonic cells assessed as bacterial count at 0.08 ug/ml (Rvb =791.7 +/- 44.10 10^8 CFU/ml). The class given is functional. In a few lines: (§1)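 Planktonic wild-type cells were inoculated at ≈4 × 10^5 CFU/ml in TSB in ultra-low-binding plates. Media were without or with ampicillin (0.02 to 0.14 μg/ml), ciprofloxacin (0.10 to 0.35 μg/ml) or tetracycline (0.03 to 0.20 μg/ml). After 12 h at 37°C in 5% CO2 aerobic air, CFU were counted, run in parallel with the BacTiter-Glo ATP assay. Experiments were done three times in two parallels.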

The test system of test [3] is Streptococcus intermedius. The test is described as follows: Antimicrobial activity against Streptococcus intermedius SI006 planktonic cells harboring luxS mutant gene assessed as bacterial count at 0.10 ug/ml in presence of 0.8 nM autoinducer 4,5-dihydroxy-2,3-pentanedione (Rvb =790.8 +/- 90.09 10^8 CFU/ml). The class given is functional.
Test [4] concerns Streptococcus intermedius. The test is described as follows: Antimicrobial activity against Streptococcus intermedius NCTC 11324 biofilm assessed as biofilm bacterial count at 0.07 ug/ml (Rvb =402.9 +/- 26.88 10^5 CFU/ml). The class given is functional.
In test [5] the test system is Streptococcus intermedius. The test is described as follows: Antimicrobial activity against Streptococcus intermedius NCTC 11324 assessed as growth inhibition at 0.7 ug/ml. The format is functional. In a few lines:
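Broth microdilution MIC in ultra-low-binding 96-well plates, inoculum ≈4 × 10^5. Growth was read at 595 nm, and the MIC was taken as the lowest antibiotic concentration inhibiting growth.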

For test [6], the system named is Streptococcus intermedius. The test is described as follows: Antimicrobial activity against Streptococcus intermedius NCTC 11324 planktonic cells assessed as bacterial count at 0.15 ug/ml (Rvb =791.7 +/- 44.10 10^8 CFU/ml). The format is functional. In a few lines: as §1
The subject of test [7] is Streptococcus intermedius. The test is described as follows: Antimicrobial activity against Streptococcus intermedius NCTC 11324 biofilm assessed as biofilm bacterial count at 0.05 ug/ml (Rvb =402.9 +/- 26.88 10^5 CFU/ml). The class given is functional.
The subject of test [8] is Streptococcus intermedius. The test is described as follows: Antimicrobial activity against Streptococcus intermedius SI006 biofilm harboring luxS mutant gene assessed as biofilm bacterial count at 0.07 ug/ml (Rvb =310.8 +/- 17.10 10^5 CFU/ml). The format is functional.
Test [9] relates to Streptococcus intermedius. The test is described as follows: Antimicrobial activity against Streptococcus intermedius SI006 planktonic cells harboring luxS mutant gene assessed as bacterial count at 0.08 ug/ml (Rvb =757.5 +/- 80.14 10^8 CFU/ml). The class given is functional.
The subject of test [10] is Streptococcus intermedius. The test is described as follows: Antimicrobial activity against Streptococcus intermedius NCTC 11324 assessed as biofilm formation at 0.05 to 0.10 ug/ml. The class given is functional, organism-based. In a few lines:
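Wild-type NCTC 11324 was grown overnight in TSB and inoculated into TSB with ampicillin (0.02 to 0.10 μg/ml), ciprofloxacin (0.10 to 0.28 μg/ml) or tetracycline (0.05 to 0.30 μg/ml), added at time zero. Wells held plastic coverslips and were incubated 12 h at 37°C in 5% CO2 aerobic air. Biofilm was measured as described previously. Experiments were done three times in three parallels.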

The test system of test [11] is Streptococcus intermedius. The test is described as follows: Antimicrobial activity against Streptococcus intermedius NCTC 11324 planktonic cells assessed as bacterial count at 0.10 ug/ml (Rvb =791.7 +/- 44.10 10^8 CFU/ml). The class given is functional. In a few lines: as §1
The test system of test [12] is Streptococcus intermedius. The test is described as follows: Antimicrobial activity against Streptococcus intermedius SI006 biofilm harboring luxS mutant gene assessed as biofilm bacterial count at 0.05 ug/ml (Rvb =310.8 +/- 17.10 10^5 CFU/ml). The class given is functional.
The subject of test [13] is Streptococcus intermedius. The test is described as follows: Antimicrobial activity against Streptococcus intermedius NCTC 11324 biofilm assessed as biofilm bacterial count at 0.10 ug/ml (Rvb =402.9 +/- 26.88 10^5 CFU/ml). The format is functional.
Test [14] deals with Streptococcus intermedius. The test is described as follows: Antimicrobial activity against Streptococcus intermedius SI006 biofilm harboring luxS mutant gene assessed as biofilm bacterial count at 0.07 ug/ml in presence of 0.8 nM autoinducer 4,5-dihydroxy-2,3-pentanedione (Rvb =413.7 +/- 24.47 10^5 CFU/ml). The class given is functional.
The test system of test [15] is Streptococcus intermedius. The test is described as follows: Antimicrobial activity against Streptococcus intermedius NCTC 11324 planktonic cells assessed as bacterial count at 0.12 ug/ml (Rvb =791.7 +/- 44.10 10^8 CFU/ml). The format is functional. In a few lines:
as §1

Test [16] deals with Streptococcus intermedius. The test is described as follows: Antimicrobial activity against Streptococcus intermedius SI006 planktonic cells harboring luxS mutant gene assessed as bacterial count at 0.15 ug/ml (Rvb =757.5 +/- 80.14 10^8 CFU/ml). The class given is functional.
In test [17] the test system is Streptococcus intermedius. The test is described as follows: Antimicrobial activity against Streptococcus intermedius SI006 biofilm harboring luxS mutant gene assessed as biofilm bacterial count at 0.05 ug/ml in presence of 0.8 nM autoinducer 4,5-dihydroxy-2,3-pentanedione (Rvb =413.7 +/- 24.47 10^5 CFU/ml). The format is functional.
Test [18] has as its system Streptococcus intermedius. The test is described as follows: Antimicrobial activity against Streptococcus intermedius SI006 planktonic cells harboring luxS mutant gene assessed as bacterial count at 0.12 ug/ml (Rvb =757.5 +/- 80.14 10^8 CFU/ml). The format is functional.
The subject of test [19] is Streptococcus intermedius. The test is described as follows: Antimicrobial activity against Streptococcus intermedius SI006 biofilm harboring luxS mutant gene assessed as biofilm bacterial count at 0.10 ug/ml in presence of 0.8 nM autoinducer 4,5-dihydroxy-2,3-pentanedione (Rvb =413.7 +/- 24.47 10^5 CFU/ml). The format is functional.
In test [20] the test system is Streptococcus intermedius. The test is described as follows: Antimicrobial activity against Streptococcus intermedius SI006 planktonic cells harboring luxS mutant gene assessed as bacterial count at 0.10 ug/ml (Rvb =757.5 +/- 80.14 10^8 CFU/ml). The class given is functional.
Test [21] concerns Streptococcus intermedius. The test is described as follows: Antimicrobial activity against Streptococcus intermedius SI006 planktonic cells harboring luxS mutant gene assessed as bacterial count at 0.12 ug/ml in presence of 0.8 nM autoinducer 4,5-dihydroxy-2,3-pentanedione (Rvb =790.8 +/- 90.09 10^8 CFU/ml). The format is functional.
Test [22] concerns Streptococcus intermedius. The test is described as follows: Antimicrobial activity against Streptococcus intermedius SI006 biofilm harboring luxS mutant gene assessed as biofilm bacterial count at 0.10 ug/ml (Rvb =310.8 +/- 17.10 10^5 CFU/ml). The class given is functional.
For test [23], the system named is Streptococcus intermedius. The test is described as follows: Antimicrobial activity against Streptococcus intermedius SI006 planktonic cells harboring luxS mutant gene assessed as bacterial count at 0.08 ug/ml in presence of 0.8 nM autoinducer 4,5-dihydroxy-2,3-pentanedione (Rvb =790.8 +/- 90.09 10^8 CFU/ml). The format is functional.

For `CN(C)[C@@H]1C(O)=C(C(N)=O)C(=O)[C@@]2(O)C(O)=C3C(=O)c4c(O)cccc4[C@@](C)(O)[C@H]3C[C@@H]12` [TETRACYCLINE], the CFU in test [1] turned out to be 10.1 ×10⁸ /ml; in test [2] it was 61.9 ×10⁸ /ml; in [3], 25.2 ×10⁸ /ml; in test [4] it was 637.1 ×10⁵ /ml; in test [6] it was 24.2 ×10⁸ /ml; in test [7], 779.2 ×10⁵ /ml. Besides, the CFU was 253.1 ×10⁵ /ml in test [8]; 11.2 ×10⁸ /ml in test [9]; 44.5 ×10⁸ /ml in test [11]; 333 ×10⁵ /ml in [12]; 610.5 ×10⁵ /ml in [13]; 253.1 ×10⁵ /ml in [14]. Moreover, the CFU in [15] is on record as 32 ×10⁸ /ml; in [16] it was 2 ×10⁸ /ml; in test [17] it was 333 ×10⁵ /ml; in [18], 3 ×10⁸ /ml; in [19], 486.2 ×10⁵ /ml; in test [20] it was 5.7 ×10⁸ /ml. Moreover, the CFU in [21] is listed as 16.3 ×10⁸ /ml; in [22] it was 108.8 ×10⁵ /ml; in test [23], 38.4 ×10⁸ /ml. Also, in [5], the Activity was 0.7 µg/mL. For the same molecule, the result in [10] was inactive.
